Columns and labels:
[1] = system: Plasmodium falciparum 3D7 strain (CQ-sensitive); experiment: P. falciparum in vitro parasite growth inhibition; format: cell-based
Method in brief: (§1)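 Asynchronous culture (65–75% rings, 0.5% parasitemia, 2.5% hematocrit) in RPMI 1640/0.5% Albumax II/5 µM hypoxanthine. Triplicate 3-fold dilutions, 10.0–0.0412 µg/mL, DMSO ≤0.01% final. 37 °C, 5% CO2, 24 h, then [3H]hypoxanthine 0.2 µCi/well for a further 24 h. Plates frozen, harvested, scintillation-counted. IC50 curve-fitted, mean of independent experiments. SI = KB IC50 (72 h, Alamar Blue)/parasite IC50. RI from K1 and 3D7 IC50s.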

[2] = system: Plasmodium falciparum K1 strain (CQ-resistant); experiment: P. falciparum in vitro parasite growth inhibition; format: cell-based; conditions: for RI (K1/3D7) Resistance Index: ratio of K1 and 3D7 IC50
Method in brief: as §1

For `CCN(CC)CCCC(C)Nc1ccnc2cc(Cl)ccc12` (stereo not drawn) [CQ, Chloroquine diphosphate], the “SI 3D7 Selectivity Index” value ([1]; (KB IC50)/(3D7 IC50)) was 8150, the IC50 ([1]; Plasmodium falciparum, 3D7, read-out: 3D7 IC50) was 13.5 nM and the “SI K1 Selectivity Index” value ([2]; (KB IC50)/(K1 IC50)) was 161. The IC50 ([2]; Plasmodium falciparum, K1, read-out: K1 IC50) was 682 nM, the “RI (K1/3D7) Resistance Index” value [2] was 50.52 and the “RI (K1/3D7) Resistance Index” value ([2]; listed as chloroquine) was 50.
